Screening results deposited in PubChem BioAssay by several laboratories.
APP 5'UTR act – activates APP 5'UTR luciferase reporter | SH-SY5Y APP 5'UTR luciferase reporter, luminescence; zero percent = DMSO vehicle wells | activation, % at 2 µM | hit rate 1% among 190,000 | AID 1276;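 active = activation above a set limit, based on mean plus 3 SD of controls, cut at about 140% in these data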
FLuc inh counter – counter-screen for luciferase assay inhibitors: firefly luciferase inhibition; ATPLite firefly luciferase biochemical luminescence, 10 min; P08659; AID 1006; hit rate 1.5% among 200,000; inhibition, % at 10 µM;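 active = inhibition above about 50% when tested at 10 µM, limit read from the data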
Target sequence (P08659 whole entry, looked up): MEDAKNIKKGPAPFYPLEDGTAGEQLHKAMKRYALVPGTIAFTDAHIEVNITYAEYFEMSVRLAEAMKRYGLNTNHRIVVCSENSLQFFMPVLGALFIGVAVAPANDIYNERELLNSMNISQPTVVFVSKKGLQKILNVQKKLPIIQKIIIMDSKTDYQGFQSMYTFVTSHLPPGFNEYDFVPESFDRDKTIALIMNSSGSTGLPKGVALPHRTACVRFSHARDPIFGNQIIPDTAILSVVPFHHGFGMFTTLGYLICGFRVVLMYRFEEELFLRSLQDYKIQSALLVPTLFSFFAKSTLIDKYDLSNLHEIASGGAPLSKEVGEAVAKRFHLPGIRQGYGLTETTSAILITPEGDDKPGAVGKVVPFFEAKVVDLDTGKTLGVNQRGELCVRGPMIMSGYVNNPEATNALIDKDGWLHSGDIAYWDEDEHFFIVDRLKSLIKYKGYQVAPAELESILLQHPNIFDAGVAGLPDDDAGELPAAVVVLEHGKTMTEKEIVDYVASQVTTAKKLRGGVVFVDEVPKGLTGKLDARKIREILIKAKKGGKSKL
NF-kB expr up – compounds increasing NF-kB expression in human neuronal cells; NF-kB reporter expression; stronger effect = higher value; AID 1239; hit rate 1.6% among 190,000; fold change at 12.5 µM; in the data active = fold change above about 3.3
FLuc act counter – firefly luciferase counter-screen for stimulation assays; P08659; ATPlite luciferase biochemical, luminescence, 10 min; 0 = ATP-free wells, 1 = DMSO control; activation factor at 10 µM; 200,000 tested, under 10 active;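 active = luciferase activation factor, scaled between plate controls, of at least 2 with compound at 10 µM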
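Assay system: Luciferase/luciferin detection reagent, cell-free biochemical luciferase assay / Also added: ATP substrate / Schedule: 10 min at ambient temperature / Measured by: luminescence measurement of luciferase light output / Benchmarks: low control with PBS replacing ATP, high control enzyme plus ATP without compound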
Pf gamet viab – P. falciparum stage V gametocyte viability inhibition. P. falciparum stage V gametocytes, ATP luminescence, 24 h. inhibition, % at 10.9 µM. hit rate 0.065% among 150,000. AID 743093;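 active = inhibition above the mean plus 3 SD of compounds within the control limits, set per campaign, cut at about 38% in these data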
STAT1 activator – increases IFN-gamma driven STAT1 reporter signal; NIH 3T3 STAT1-luciferase reporter, luminescence; 100% = IFN-gamma alone, no compound; activation (% of control), % at 5.5 µM; hit rate 2.6% among 200,000; AID 932;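 active = activation above the screen-wide mean activation plus 3 SD, cut at about 130% in these data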
STAT1 act conf – STAT1 activation, confirmation assay; shares compounds with STAT1 activator; NIH 3T3 STAT1-luciferase reporter, IFN-gamma potentiation, luminescence; 100% = IFN-gamma EC80 alone, no compound; activation (% of control), % at 5.7 µM; hit rate 97% among 1,200; AID 1262;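 active = activation above a set limit carried over from the earlier primary STAT1 screen, cut at about 140% in these data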
NFkB act STAT1ct – NF-kappaB activation in STAT1 activator counter-screen. shares compounds with STAT1 activator. HEK293T NF-kB luciferase reporter, TNF-alpha stimulated, luminescence; 100% = TNF-alpha with vehicle only. activation (% of control), % at 5.7 µM. hit rate 43% among 1,200. AID 1306;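 active = activation above the mean of solvent-only control wells plus 3 SD, set per campaign, cut at about 130% in these data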;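 note: TNF-alpha given at a submaximal dose yielding about 80% of full reporter signal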
STAT3 act 2 – activates human STAT3, counter-screen to STAT1 activators. U3A cells STAT3-luciferase reporter, IL-6, luminescence; cells lack STAT1; 100 = IL-6 alone, no compound effect. shares compounds with STAT1 activator. activation (% of control), % at 5.7 µM. hit rate 46% among 1,200;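 active = activation above the solvent-only control well mean plus 3 SD, set per plate batch, cut at about 110% in these data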;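 note: higher means more STAT3 reporter activation so hits are non-selective activators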
Hits are given with their value; n = inactive; x = no result shown. Most compounds without a hit are left out; they make up all but 3.5% or so of the library.

SMILES	APP 5'UTR act	FLuc inh counter	NF-kB expr up	FLuc act counter	Pf gamet viab	STAT1 activator	STAT1 act conf	NFkB act STAT1ct	STAT3 act 2
Nc1nn(-c2ccccc2)c(N)c1N=Nc1ccccc1F	180.8	n	13.8	n	n	219.3	305.6	n	n
O=C(Nc1ccc2c(c1)CCC2)c1cccc(F)c1	169.7	n	6.8	n	n	162.5	202.3	n	n
O=C(OCc1csc(-c2ccccc2)n1)c1cccs1	n	n	n	n	n	152.4	181.0	n	n
NS(=O)(=O)c1ccc(CNC(=O)c2ccc(Br)o2)cc1	n	n	n	n	n	n	x	x	x
O=C(O)c1ccc(N/N=C/c2ccc(F)c(F)c2)cc1	159.0	n	5.28	n	n	161.9	211.3	n	128.6
O=C(Nc1nc2ccccc2s1)NC1CCCCC1	144.4	n	9.2	n	n	160.7	226.3	n	116.5
COc1ccc2[nH]c(CN3CCN(CC=C(C)C)C(CCO)C3)c(C)c2c1 (configuration not stated)	x	x	x	x	n	x	x	x	x
CCOC(=O)c1c(C)[nH]c(C(=O)OCCOc2ccccc2C)c1C	n	n	3.37	n	n	158.8	182.6	n	122.6
Nc1c(C(=O)c2ccccc2)oc2ccc(Br)cc12	n	n	3.97	n	n	155.1	187.9	136.5	129.6
Nc1nc(-c2ccc3ccccc3c2)cs1	n	n	6.3	n	n	169.0	195.0	134.3	n
CCCCn1c(=O)[nH]c(=O)c2c1nc(COC(=O)c1c(C)noc1C)n2CCC	n	n	n	n	n	n	x	x	x
O=C(O)c1ccc(N/N=C/c2cccc(F)c2)cc1	n	n	5.03	n	x	161.0	202.8	n	117.7
CCn1c(C)csc1=NC(=O)c1ccccc1	n	n	n	n	x	n	x	x	x
Cc1ccc(-c2cnc(-c3ccncc3)o2)cc1	n	n	n	n	n	153.1	154.3	n	n
Cc1ccc(-n2nnnc2SCCNS(=O)(=O)c2ccccc2)cc1C	n	n	n	n	x	n	x	x	x
CCOc1ccc(NC(=O)CC2C(=O)N(c3ccc(OC)cc3)C(=O)N2Cc2ccc(OC)cc2)cc1 (configuration not stated)	n	n	n	n	x	n	x	x	x
CC(=O)N1N=C(c2ccc3ccccc3c2)OC12CCCC2	x	x	x	x	n	x	x	x	x
Cc1ccc(Nc2nc(-c3ccncc3)cs2)cc1	n	n	n	n	n	174.6	214.6	137.0	125.9
Cc1cccnc1Nc1nc(-c2ccc(O)cc2)cs1	n	n	7.36	n	x	151.1	204.7	141.4	110.8
Oc1ccc(-c2csc(Nc3ncccn3)n2)c(O)c1	154.5	n	8.09	n	n	175.9	215.8	144.4	n
CC(C)(C)c1ccc(NC(=O)Nc2ccc(F)cc2)cc1	162.0	n	4.18	n	n	175.5	212.6	137.8	126.2
COc1cc(/C=N/OCC(=O)NC2CCCCC2C)ccc1OCc1ccc(Cl)cc1 (configuration not stated)	140.9	n	4.96	n	x	157.7	181.7	133.7	n
CCC(C)NC(=O)CSc1nnc(-c2c[nH]c3ccccc23)o1 (configuration not stated)	n	n	n	n	x	n	x	x	x
CCCc1cc(=O)[nH]c(SCC(=O)N2CCN(S(=O)(=O)c3ccccc3)CC2)n1	n	n	n	n	n	n	x	x	x
COc1nc(-c2ccccc2)ccc1-c1noc(-c2cccs2)n1	n	x	x	x	x	n	x	x	x
SMILES	APP 5'UTR act	FLuc inh counter	NF-kB expr up	FLuc act counter	Pf gamet viab	STAT1 activator	STAT1 act conf	NFkB act STAT1ct	STAT3 act 2
O=C(Nc1cccc(-c2cn3cccnc3n2)c1)c1ccc2c(c1)OCO2	n	n	n	n	n	n	x	x	x
Nc1nn(-c2ccccc2)c(N)c1N=Nc1ccccc1	n	51.0	8.05	n	x	202.5	228.1	n	115.4
O=C1c2ccccc2C(=O)N1CCCn1c2ccc(Cl)cc2c2nc3ccccc3nc21	x	x	x	x	n	x	x	x	x
Cc1nc2c(N=Nc3ccccc3F)c(N)nn2c(N)c1C#N	n	n	n	n	n	166.0	146.0	n	123.4
CC(=O)Nc1cccc(-c2csc(Nc3ccc(C)cn3)n2)c1	206.1	70.7	7.59	n	x	216.8	329.1	139.4	n
Cc1cccc(NC(=S)N2CCC(N(C)CC3CCCO3)CC2)c1C (configuration not stated)	n	n	n	n	n	n	x	x	x
COc1cc(C(=O)Nc2ccc3c(c2)CCN3C(C)=O)cc(OC)c1OC	n	n	n	n	n	n	x	x	x
O=c1/c(=C\c2ccc3c(c2)OCO3)sc2n1CCCN=2	n	n	4.65	n	n	154.4	200.5	138.8	n
O=C(Nc1ccc2ccccc2c1)c1onc2c1CCCC2	205.8	n	8.14	n	x	153.7	270.1	n	n
O=C(Oc1ccc(-c2cnc3ccccc3n2)cc1)c1ccco1	n	n	n	n	n	155.1	189.9	n	n
COc1cc(/C=N/OCC(=O)Nc2cc(C)cc(C)c2)ccc1OCc1ccc(Cl)cc1	n	n	4.1	n	x	152.1	182.7	n	112.7
Cc1ccc2nc(N3C(=O)C(O)=C(C(=O)c4cc5ccccc5o4)C3c3cccs3)sc2c1 (configuration not stated)	160.4	n	3.7	n	x	153.8	162.4	n	123.1
Cc1cc(C)c(N2C(=O)C3C4CC(=O)C(c5ccccc54)C3C2=O)c(C)c1 (configuration not stated)	x	x	x	x	n	x	x	x	x
Cc1ccc(-n2[nH]c(C)c(C=Nc3ccc(S(=O)(=O)Nc4nccs4)cc3)c2=O)cc1	n	n	n	n	x	n	x	x	x
COc1ccc(/C(C)=N/Nc2ccc(C(=O)O)cc2)cc1OC	158.4	n	5.97	n	n	156.6	189.8	n	119.2
Cc1ccc(C(C)NC(=O)Cc2cccs2)c(C)c1 (configuration not stated)	x	x	x	x	n	x	x	x	x
O=C(NCCCCCCNC(=O)c1cccs1)c1cccs1	n	n	n	n	n	n	x	x	x
O=C(N/N=C/c1cn(-c2ccccc2)nc1-c1cc2ccccc2o1)c1c[nH]c2ccccc12	186.8	n	x	n	n	186.6	198.7	134.6	n
Cc1cc(C)nc(SCc2ccc(Br)cc2)n1	x	x	x	x	n	x	x	x	x
Fc1ccc(/C=N/NC2=Nc3cccc4cccc2c34)cc1	166.6	57.9	n	n	n	167.4	200.5	136.9	152.9
CCOC(=O)CCCNC(=O)CCNC(=O)c1ccc(OCC(C)C)cc1	x	x	x	x	n	x	x	x	x
CC(=O)Nc1ccc(-c2csc(Nc3cccc(C)n3)n2)cc1	167.6	n	6.15	n	n	159.9	183.9	n	n
CN(c1ccc(O)cc1)c1nc(-c2ccccc2)cs1	242.8	n	6.87	n	n	186.4	237.8	n	120.1
